Only some compounds are listed: those with a hit (about 27% of all), similar ones and a draw of the others.
Cav3 T inh: Cav3.2 calcium influx blockers – cell-based, Fluo-4 calcium fluorescence, FDSS, MLSMR library, primary screen; Voltage-dependent T-type calcium channel subunit alpha-1H (Homo sapiens), O95180; Cav3.2-expressing cells; stronger effect = lower value; B-score at 10 µM; hit rate 4% among 100,000; AID 449739, 2010;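 active = single-dose well whose peak fluorescence ratio is a statistical outlier from its plate by either plate-standardised score or position-corrected B-score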
CYP2C9 act: human CYP2C9 activators, primary screen, biochemical, luminescence | Cytochrome P450 2C9 (Homo sapiens), P11712 | recombinant CYP2C9, luciferin-H conversion; stronger effect = higher value; factor 1 = untreated enzyme, 0 = blocked | activation factor at 5 µM | hit rate 1.4% among 96,000 | AID 1024, 2008;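 active = activation factor of 2 or more for CYP2C9 at a 5 µM dose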
CYP2C9 inhib: blockers of cytochrome P450 2C9 activity – biochemical, luminescence, ADME assay, primary screen | P11712 | CYP2C9 Supersomes, luciferin-H conversion | inhibition, % at 5 µM | hit rate 20% among 96,000 | AID 777, 2007;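 active = blocking of liver enzyme CYP2C9 beyond about 50% at 5 µM, limit read from the data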
Rev-RRE block: HIV-1 Rev-RRE binding inhibitors, primary screen, biochemical, FRET, protein-RNA interaction. inhibition, % at 8 µM. Rev peptide-RRE RNA binding. hit rate 0.79% among 97,000. P05866;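 active = inhibition above the screen-wide mean plus 3 SD, cut at about 35% in these data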
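Test system – labelled RRE RNA duplex and labelled Rev peptide · Signal – fluorescein-to-Cy5 FRET, 480 nm excitation · Evaluation – % inhibition of FRET ratio versus controls · Benchmarks – DMSO low control, neomycin B high control · Incubation – 5 min RNA-compound premix plus 15 min binding step, 25 °C · Medium – HEPES pH 7.5 salt buffer with EDTA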
CYP2C19 inhib: blockers of cytochrome P450 2C19 activity – biochemical, luminescence, ADME assay, primary screen | CYP2C19 Supersomes, luciferin-H EGE luminescence, 30 min | inhibition, % at 5 µM | hit rate 21% among 96,000;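 active = CYP2C19 inhibition above a set limit at 5 µM in the primary screen, cut at about 50% in these data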
CYP2C19 activ: human CYP2C19 activators, primary screen, biochemical, luminescence | Cytochrome P450 2C19 (Homo sapiens), P33261 | recombinant CYP2C19, luciferin-H EGE luminescence; stronger effect = higher value; 0 = fully inhibited enzyme, 1 = untreated enzyme | activation factor at 5 µM | 96,000 tested, under 10 active | AID 1025, 2008;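 active = activation factor of at least 2 at 5 µM in the primary screen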
A number is an active result; – = inactive; · = no result shown; [ ] = remark or other dose.

SMILES	Cav3 T inh	CYP2C9 act	CYP2C9 inhib	Rev-RRE block	CYP2C19 inhib	CYP2C19 activ
O=C(c1cc2c(s1)-c1ccccc1S(=O)(=O)C2)N1CCN(Cc2ccccc2)CC1	·	–	–	–	–	–
CCOC(=O)N1CCN(S(=O)(=O)c2cc(OCC(N)=O)c(C)cc2Cl)CC1	–	–	–	–	–	–
c1csc(CCNc2ncnc3sc4c(c23)CCC4)c1	·	–	–	·	94	–
COc1ccc(CN2CCSCC2)cc1C	–	–	–	–	–	–
Cc1ccc(NC(=O)c2c(O)c3ccccc3n(C)c2=O)nc1	–	–	–	·	–	–
CCOC(=O)c1cnc2c(C(=O)OC)cccc2c1NCc1ccco1	–	–	54	–	–	–
COc1cccc(C(=O)CSc2nnc(-c3cc(OC)c(OC)c(OC)c3)o2)c1	–	–	–	–	–	–
O=C(CN(Cc1ccc2c(c1)OCO2)C(=O)CNC(=O)c1ccco1)NC1CCCCC1	–	–	82.9	–	60.8	–
CCCCOc1ccc(S(=O)(=O)NC(=O)NCc2ccc(OCCC)cc2)cc1	-3.54	·	·	–	·	·
Cc1occc1-c1nnc(SCC(=O)NC2CCCC2)n1-c1ccccc1	–	·	·	–	·	·
Cc1cc2nc(SCC(=O)N(C)C)c3c(c2cc1C)CCCC3	–	–	–	–	–	–
CCCN(C(=O)c1cccs1)c1nnc(-c2ccncc2)s1	–	–	55	–	99	–
CN(Cc1nc2ccccc2c(=O)[nH]1)CC(O)COCc1ccco1 (stereo unspecified)	–	–	–	–	–	–
COc1ccc(F)cc1S(=O)(=O)Nc1ccc(C)cc1	–	–	56.9	–	–	–
COc1ccc2c(c1)C(=O)[C@@H](OC(=O)NCc1ccc3c(c1)OCO3)[C@H](c1ccc(OC)c(Br)c1)O2	–	·	·	·	·	·
C#CCSc1nnc(-c2c[nH]c3ccccc23)n1C	–	–	–	·	–	–
Cc1cccc2sc(NC(=O)CNS(=O)(=O)c3ccc(Br)s3)nc12	–	–	–	–	65	–
O=C(c1ccc(C(=O)N2CCCCCC2)cc1)N1CCCCCC1	–	·	·	–	·	·
Cc1cc(C)c2nc(N)sc2c1	–	–	–	–	68	–
CCOC(=O)c1c(CN2CCCCC2)n(C)c2cc(Br)c(O)cc12	–	–	–	–	71	–
O=C(N1CCN(Cc2ccc3c(c2)OCO3)CC1)C12CC3CC(CC(C3)C1)C2	–	–	50.0	·	65.7	–
COC(=O)C1=C(C(=O)OC)[C@@H]2N(C)c3ccccc3[C@@]23C[C@@H](C(=O)OC)N(C(=O)c2cc(C)oc2C)C3=N1	–	·	·	·	·	·
Cc1cc(C)c(C#N)c(SCSCc2ccccc2)n1	–	–	74	–	99	–
CCOC(=O)CNC(=O)CSc1nc2sc(C)c(C)c2c(=O)n1C	–	–	50	–	70	–
N#CCSc1nnc(CNc2ccc(F)cc2)o1	–	·	·	–	·	·
SMILES	Cav3 T inh	CYP2C9 act	CYP2C9 inhib	Rev-RRE block	CYP2C19 inhib	CYP2C19 activ
CCOc1ccc2[nH]c(=O)c(CN(CCc3ccccc3)C(=O)c3cnccn3)cc2c1	–	–	–	–	51	–
Cc1ccccc1Nc1nc(-c2sc(NC(=O)c3ccco3)nc2C)cs1	–	–	–	–	–	–
CC1=C(N2CCCCC2)CCC1=O	–	·	·	·	·	·
Cc1nc(N(C)Cc2ccccc2)c2nnn(Cc3ccccc3)c2n1	–	–	98	–	100	–
O=C(c1ccco1)N(CCCN1CCOCC1)c1nc(-c2ccc(Cl)cc2)cs1	–	–	92	–	87	–
Cc1ccc(-c2csc(NC(=O)CSc3nc(C)cc(=O)[nH]3)n2)cc1	–	–	82.4	–	–	–
O=C(N1CCCCC1)N1CCN(C(c2ccccc2)c2ccccc2)CC1	–	–	81	–	57	–
Cc1nc2cc(-c3ccccc3)nn2c(C)c1CCC(=O)N1CCN(c2ccccc2)CC1	-6	–	–	–	–	–
COc1cc(CC(=O)NCCc2ccc(OCc3ccccc3)cc2)c([N+](=O)[O-])cc1OC	–	–	–	–	61.0	–
COc1ccc([N+](=O)[O-])cc1NC1CCCCC1	-5	–	–	–	–	–
COc1ccc(-n2c(Cc3cccn3C)nnc2SCC(=O)Nc2ccc3c(c2)OCCO3)cc1	-10	–	–	–	–	–
COCC(=O)Nc1cc(OC)ccc1OC	–	–	–	–	–	–
O=C(COC(=O)c1ccc2ccccc2c1)Nc1ncc(C(F)(F)F)cc1Cl	–	–	–	–	–	–
CCCCn1c(N)c(N(CCOC)C(=O)CSc2nc3ccc(C)cc3[nH]2)c(=O)[nH]c1=O	–	–	–	–	–	–
COc1ccccc1N1CCN(C(c2cccs2)C(C)NC(=O)c2cccs2)CC1 (stereo unspecified)	–	·	·	–	·	·
N#C/C(=C/c1ccc(N2CCOCC2)o1)c1ccc(Cl)cc1	·	–	–	113[fluorescence artefact?]	–	–
COC(=O)c1ccc(NC(=O)C2CC2)o1	–	–	–	–	–	–
O=S(=O)(c1ccccc1)c1cccc(S(=O)(=O)N2CCCCC2)c1	–	–	–	–	87	–
CCCCOc1ccc(CNC(=O)NS(=O)(=O)c2ccc(OCC(C)C)cc2)cc1	-5.3	–	90.4	–	–	–
O=C(c1cc2ccccc2oc1=O)N(Cc1ccccc1)Cc1ccc2c(c1)OCO2	-6.15	·	·	–	·	·
CCc1ccc(C(=O)N2CCN(c3ccc(F)cc3)CC2)s1	–	–	–	–	87	–
CCN(CC)c1ccc(C2C3CCCCC3(O)CCN2CC(=O)N2CCCCC2)cc1 (stereo unspecified)	–	–	–	–	–	–
COc1cccc(Nc2nnc(SCc3cc([N+](=O)[O-])cc4c3OCOC4)s2)c1	·	–	–	–	82	–
COc1ccccc1/C=C/C(=O)c1cc(Br)ccc1OC(=O)c1ccco1	-4.5	·	·	–	·	·
O=C(Nc1cccc(F)c1)N(Cc1ccc(Cl)cc1)CC(O)C(F)(F)F (stereo unspecified)	-7.2	–	–	–	–	–
N#CCCn1cc(C(CC(=O)c2ccc(Br)cc2)C(=O)O)c2ccccc21 (stereo unspecified)	–	–	58	–	–	–
COc1cc(C(=O)Nc2nnc(-c3sccc3C)s2)cc(OC)c1OC	–	–	–	–	–	–

From PubChem
